# OXTR potentiate = human OXTR potentiators, primary screen, fluorescence, CHO-OTR cells, Fluo-8 calcium. 0.061% of 320,000 active. Fluo-8 calcium fluorescence, potentiator mode; 0% = oxytocin EC15, 100% = EC100. Oxytocin receptor (Homo sapiens), P30559. activation, % at 3 µM;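 active = activation above that plate's cutoff, the mean activation of tested compounds plus 3 SD, cut at about 6.6% in these data, passing the limit was not always enough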;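 also: 100% uses oxytocin at 75 nM as the full agonist control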
#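 Dosing: Single dose, 3.0 µM nominal final compound concentration | Material: Human OTR in CHO cells | Technique: Kinetic Fluo-8 calcium fluorescence | Benchmarks: EC15 oxytocin alone as 0%, 75 nM oxytocin as 100% | Probe or stimulus: Oxytocin at about EC15, sub-maximal agonist stimulus | Incubation: Compound 6 min at room temperature before oxytocin, 100 s read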
# OXTR ag = human OXTR agonists, primary screen, fluorescence, CHO-OTR cells, Fluo-8 calcium | Fluo-8 calcium fluorescence; normalized: DMSO 0%, oxytocin 100% | activation, % at 3 µM | AID 2435, 2010 | 0.32% of 320,000 active;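 active = activation above the mean of all tested compounds plus 3 SD, cutoff set per screening run, cut at about 20% in these data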;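 also: peak over basal fluorescence ratio from a 100 s FLIPR kinetic read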
# TAAR1 antag = human TAAR1 antagonists, primary screen, Fluo-8 calcium fluorescence, CHO RD-HGA16 cells; antagonist; inhibition, % at 3 µM; 1.5% of 360,000 active;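 active = inhibition above a per-plate cutoff, the mean inhibition of test compounds on that plate plus 3 SD, cut at about 49% in these data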;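 also: 0% = DMSO plus EC80 beta-PEA response and 100% = DMSO alone without agonist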
#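 System: CHO RD-HGA16 cells bearing hTAAR1. Reagent: EC80 β-phenethylamine stimulus. Schedule: seeding 17-24 h prior, 75-min 37 °C, 30-min RT dye loading. Signal: Fluo-8 intracellular calcium dye fluorescence, real-time kinetic reads. Read-out: % inhibition from peak post-agonist over basal fluorescence ratio. Benchmarks: vehicle wells and EC80 agonist wells. Replicates: n of 1.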
# TAAR1 agonist = human TAAR1 agonists, primary screen, Fluo-8 calcium fluorescence, CHO RD-HGA16 cells; Trace amine-associated receptor 1 (Homo sapiens), Q96RJ0; activation, % at 3 µM; vehicle wells 0%, saturating PEA agonist 100%; AID 624467, 2012; 0.99% of 360,000 active;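 active = activation above the mean activation of all test compounds in the run plus 3 SD, cut at about 38% in these data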
#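 Test system: RD-HGA16 (CHO) cells co-expressing Gα16 and hTAAR1; dosing: one-point dosing at 3 µM (nominal); timing: 17-24 h seeding, 75 min 37 °C dye, 30 min RT; signal: kinetic Fluo-8 calcium fluorescence; read-out basis: % activation relative to PEA EC100 response; controls: DMSO and PEA EC100; replicates: n 1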
# V1aR counter = agonists of human V1a receptor, primary screen, counter-screen for OXTR agonist project, fluorescence, CHO-V1R cells; Vasopressin V1a receptor (Homo sapiens), P37288; Fluo-8 calcium fluorescence, agonist mode; 0% DMSO, 100% 3 nM vasopressin; 0.25% of 320,000 active; activation, % at 3 µM;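 active = activation above the mean activation of all tested compounds plus 3 SD, per screening run, cut at about 20% in these data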;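 also: signal is peak over basal fluorescence ratio across a 100 second FLIPR read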
# Target sequence (P37288 whole entry, looked up): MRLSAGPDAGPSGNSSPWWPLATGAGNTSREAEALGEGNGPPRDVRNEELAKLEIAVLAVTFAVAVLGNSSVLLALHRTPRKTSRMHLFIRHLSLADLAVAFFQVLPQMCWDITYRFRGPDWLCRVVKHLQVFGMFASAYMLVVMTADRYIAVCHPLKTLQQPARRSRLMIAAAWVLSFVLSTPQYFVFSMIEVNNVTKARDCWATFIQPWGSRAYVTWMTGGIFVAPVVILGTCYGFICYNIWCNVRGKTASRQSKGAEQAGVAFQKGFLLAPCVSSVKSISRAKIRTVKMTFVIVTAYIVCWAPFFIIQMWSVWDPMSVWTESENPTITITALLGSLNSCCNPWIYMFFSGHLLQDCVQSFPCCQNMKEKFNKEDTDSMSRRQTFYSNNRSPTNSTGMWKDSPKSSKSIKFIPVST
# TAAR1 ag conf = human TAAR1 agonists, retest of hits, confirmation, Fluo-8 calcium fluorescence, CHO RD-HGA16 cells; shares compounds with TAAR1 agonist; scaled: DMSO 0%, maximal phenethylamine 100%; activation, % at 3 µM; 82% of 2,400 active;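 active = activation above a cutoff set at the run's mean compound activation plus 3 SD, cut at about 39% in these data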
# Ga16 ag counter = nonselective calcium mobilization agonists, CHO-Ga16 cells, counter-screen for hTAAR1 agonist project, cell-based, fluorescence, CHO-Ga16 parental line | AID 651787, 2012 | 50% of 2,400 active | activation, % at 3 µM | shares compounds with TAAR1 agonist | Fluo-8 calcium fluorescence; normalized to maximal ATP response, DMSO zero;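 active = activation above the run cutoff, the mean activation over all tested wells plus 3 SD, cut at about 12% in these data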;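 also: 0% = DMSO wells and 100% = maximal ATP response on the peak over basal ratio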
# TAAR1 desensitize = TAAR1 desensitization by agonist hits, confirmation, counter-screen for TAAR1 agonist project, cell-based, fluorescence, tachyphylaxis | shares compounds with TAAR1 agonist | CHO RD-HGA16 hTAAR1, Fluo-8 calcium, beta-PEA response inhibition | inhibition, % at 3 µM | 46% of 2,400 active | AID 651951, 2012;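 active = inhibition above the run cutoff, the mean inhibition of all test compounds plus 3 SD, cut at about 49% in these data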;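 also: beta-PEA stimulus applied at its EC80; loss of beta-PEA calcium signal after compound pretreatment read as receptor desensitization; 0% = DMSO with beta-PEA at EC80 and 100% = DMSO alone without agonist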
# Ga16 nonsel ant = inhibition of ATP-evoked calcium response in CHO-Ga16 cells, counter-screen for TAAR1 agonist project, cell-based, fluorescence. shares compounds with TAAR1 agonist. CHO-Ga16 ATP-induced calcium, Fluo-8 fluorescence. inhibition, % at 3 µM. 39% of 2,400 active. AID 651952, 2012;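 active = inhibition above the plate's mean compound inhibition plus 3 SD, computed per plate, cut at about 22% in these data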;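 also: 0% = EC80 ATP with DMSO and 100% = DMSO wells without ATP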
# Starred values were filed as active, the others as inactive; . = not tested or not shown. Most compounds without a hit are left out; they make up all but 2.3% or so of the library.
SMILES,OXTR potentiate,OXTR ag,TAAR1 antag,TAAR1 agonist,V1aR counter,TAAR1 ag conf,Ga16 ag counter,TAAR1 desensitize,Ga16 nonsel ant
NC(=O)c1ccsc1NC(=O)CSc1ccccc1F,-6,3,-1,5,2,.,.,.,.
Cn1c(N/N=C\c2cccc(O)c2)cc(=O)n(C)c1=O,-2,-1,7,52*,0,77*,1,15,5
COc1ccc(CC(N)c2csc(NC(=O)c3ccc(F)cc3)n2)cc1 (stereo unspecified),.,.,34,21,.,.,.,.,.
O=C(/C=C/c1ccc(N2CCCCC2)c([N+](=O)[O-])c1)c1ccc(O)cc1,-15,0,25,10,1,.,.,.,.
COC(=O)C1=C(C)N(Cc2ccccc2C(F)(F)F)C(=NCc2cc(OC)c(OC)c(OC)c2)NC1c1ccc(Cl)cc1 (stereo unspecified),.,.,-5,9,.,.,.,.,.
COc1ccc(Cl)cc1NC(=O)CN(C)C(=O)c1ccc(-n2nc(C)cc2C)cc1,-5,6,-6,19,4,.,.,.,.
Cc1c(Cl)ccc2c1NC(=O)[C@]21N[C@@H](Cc2ccccc2)[C@H]2C(=O)N(c3ccc(F)cc3)C(=O)[C@H]21,-12,27*,36,92*,24*,103*,42*,75*,38*
CN(C)c1ccc(-c2csc(C(O)c3ccc(F)cc3)n2)cc1 (stereo unspecified),.,.,91*,77*,.,90*,59*,98*,73*
O=C(O)c1cccc(NC(=S)NC(=O)c2ccc3ccccc3c2)c1,-6,8,7,73*,10,33,31*,15,10
Cc1ccc(C)c(NC(=O)/C(C#N)=C/c2ccc(Sc3nncn3C)c([N+](=O)[O-])c2)c1,-8,-1,.,.,0,.,.,.,.
COc1cccc(N2CN(CCc3ccccc3)CNC2=S)c1,4,-1,81*,96*,-1,93*,1,80*,1
Cc1ccc(NC(=O)Cn2cccc2)cc1C,-2,-1,12,8,0,.,.,.,.
Cc1ccc(S(=O)(=O)n2nc(OC(=O)c3cccc(F)c3)cc2N)cc1,-5,6,9,103*,0,56*,38*,26,15
C=CCNC(=S)N(CC)c1cccc2ccccc12,-1,-2,-8,3,6,.,.,.,.
COC(=O)C1CSC(c2ccc(Cl)cc2)N1C(=O)c1ccccc1 (stereo unspecified),-8,-3,0,5,0,.,.,.,.
COc1ccc(OC)c(/C=C2\NC(=O)NC2=O)c1,6,0,-18,5,0,.,.,.,.
CCn1c(CSc2nc(C)cc(C)n2)nnc1SCC(=O)Nc1nc(-c2ccccc2)cs1,-16,8,45,59*,6,65*,32*,44,33*
COc1cccc(Nc2nc(C(N)Cc3ccc(F)cc3)cs2)n1 (stereo unspecified),.,.,24,62*,.,38*,20*,23,29*
O=C(O)CCCCCN1C(=O)/C(=C\c2ccc(-c3ccc(Cl)cc3)o2)SC1=S,-15,2,9,1,0,.,.,.,.
O=[N+]([O-])c1cc(/C=N/n2c(-c3ccncc3)n[nH]c2=S)ccc1Cl,-13,0,-12,52*,0,98*,19*,29,-7
CCOC(=O)c1c(C)[nH]c(C(=O)COC(=O)C2CC2)c1C,.,.,-1,2,.,.,.,.,.
CCN1C(=O)Cc2cc(S(=O)(=O)NCCc3ccccc3)ccc21,-10,2,-11,51*,2,46*,2,1,7
CCOc1ccc2c(c1)S/C(=C\c1cccs1)C(=O)N2,-3,-1,-34,9,0,.,.,.,.
O=C(NCCc1ccccc1)C1CCN(C(=O)c2ccc([N+](=O)[O-])cc2)CC1,-6,0,.,.,1,.,5,.,0
CC(C)=C1C2CCC1C(C(=O)Nc1cc(C)cc(C)c1)C2C(=O)O (stereo unspecified),-5,-1,16,5,-1,.,.,.,.
SMILES,OXTR potentiate,OXTR ag,TAAR1 antag,TAAR1 agonist,V1aR counter,TAAR1 ag conf,Ga16 ag counter,TAAR1 desensitize,Ga16 nonsel ant
CC(C)Nc1nc(NC(C)(C)C)nc(Oc2ccc(=O)n(-c3ccccc3)n2)n1,6,2,-16,70*,12,76*,54*,-1,1
O=c1[nH]c2ccc(NC(=S)Nc3ccc(Cl)cc3)cc2[nH]1,-6,0,8,53*,1,58*,11,34,29*
O=C(NCc1cccnc1)c1ccc(NC(=O)c2ccc(Br)cc2)cc1,-9,6,4,57*,7,58*,8,28,18
Cc1cccc(OCC(=O)N2CCc3ccccc3C2)c1,-2,-1,18,55*,1,69*,2,24,6
Cc1ccccc1C(=O)Nc1ccc2c(c1)CCCN2C(=O)c1cccs1,-10,2,30,3,5,.,.,.,.
CC(C)(C)OC(=O)C[C@H]1C/C=C\C[C@@H](CC(=O)N[C@@H](CO)Cc2ccccc2)C(=O)NC[C@@H](c2ccccc2)OC1=O,-1,1,40,7,1,.,.,.,.

# Source: PubChem (The Scripps Research Institute Molecular Screening Center)
